Assay results taken from ChEMBL document CHEMBL4834426, “Antimalarial Benzimidazole Derivatives Incorporating Phenolic Mannich Base Side Chains Inhibit Microtubule and Hemozoin Formation: Structure-Activity Relationship and In Vivo Oral Efficacy Studies” (J Med Chem, 2021).

How the values were obtained:
[1] = Selectivity index, ratio of IC50 for Cytotoxicity against CHO cells assessed as inhibition of cell viability by MTT assay to IC50 for antimalarial activity against asexual blood stage Plasmodium falciparum NF54 assessed as reduction in parasitemia incubated up to 72 hrs by [3H]hypoxanthine incorporation assay; assay type: toxicity, cell-based; settings: hamster, read-out: Selectivity Index
In short: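 Selectivity index is IC₅₀(CHO)/IC₅₀(NF54). […] IC₅₀ came from nonlinear dose-response fitting. Parasite IC₅₀ came from the [³H]-hypoxanthine assay.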

[2] = system: Plasmodium falciparum; test: Antiplasmodial activity against […] Plasmodium falciparum NF54 early gametocytes transfected with GFP-Luc […] at 1 uM incubated for 48 hrs by microscopy based luciferase reporter gene assay relative to control; assay type: functional
In short: (§1)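 NF54-Pfs16-GFP-Luc gametocytes, assays set up day 5 (early, stage II/III) or day 10 (late, stage IV/V). Culture at 2−3% gametocytemia, 1.5% hematocrit, 48 h drug exposure at 37 °C under 90% N₂/5% O₂/5% CO₂. Lysates mixed with luciferin; bioluminescence read with 10 s integration. Dual-point: one biological repeat in technical triplicate. Methylene blue (5 μM) reference.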

[3] = system: Plasmodium falciparum; test: Antiplasmodial activity against […] Plasmodium falciparum NF54 early gametocytes transfected with GFP-Luc […] at 5 uM incubated for 48 hrs by microscopy based luciferase reporter gene assay relative to control; assay type: functional; in short: as §1
[4] = system: Plasmodium falciparum; test: Antiplasmodial activity against […] Plasmodium falciparum NF54 late gametocytes transfected with GFP-Luc […] at 5 uM incubated for 48 hrs by microscopy based luciferase reporter gene assay relative to control; assay type: functional; in short: as §1
[5] = system: Plasmodium falciparum; test: Antiplasmodial activity against […] Plasmodium falciparum NF54 late gametocytes transfected with GFP-Luc […] at 1 uM incubated for 48 hrs by microscopy based luciferase reporter gene assay relative to control; assay type: functional; in short: as §1
[6] = Resistance index, ratio of IC50 for antimalarial activity against asexual blood stage multi drug-resistant Plasmodium falciparum K1 to IC50 for antimalarial activity against asexual blood stage drug-sensitive Plasmodium falciparum NF54; assay type: functional
In short: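 Resistance index is IC₅₀(K1)/IC₅₀(NF54). Both IC₅₀s came from the [³H]-hypoxanthine incorporation assay, as means of ≥2 independent experiments.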

[7] = system: Plasmodium falciparum; test: Antimalarial activity against asexual blood stage drug-sensitive Plasmodium falciparum NF54 infected in erythrocytes assessed as reduction in parasitemia incubated up to 72 hrs by [3H]hypoxanthine incorporation assay; assay type: functional, organism-based
In short: (§2)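 [³H]-Hypoxanthine incorporation assay (modified) on asexual blood-stage P. falciparum in vitro. IC₅₀ values are means of ≥2 independent experiments.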

[8] = system: CHO; test: Cytotoxicity against CHO cells assessed as inhibition of cell viability by MTT assay; assay type: cell-based; settings: Cricetulus griseus
[9] = system: Plasmodium falciparum; test: Antimalarial activity against asexual blood stage multi drug-resistant Plasmodium falciparum K1 infected in erythrocytes assessed as reduction in parasitemia incubated up to 72 hrs by [3H]hypoxanthine incorporation assay; assay type: functional, organism-based; in short: as §2
[10] = system: Plasmodium falciparum; test: Antiplasmodial activity against […] Plasmodium falciparum NF54 early gametocytes transfected with GFP-Luc […] incubated for 48 hrs by microscopy based luciferase reporter gene assay relative to control; assay type: functional, organism-based; settings: NF54, 48 h
In short: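 Transgenic NF54-Pfs16-GFP-Luc gametocytes, read by luciferase reporter. Early assays were set up on day 5 (50% stage II/50% stage III) and late assays on day 10 (40% stage IV/60% stage V). Luciferin was added to lysates at room temperature and bioluminescence read. Methylene blue (5 μM) was the reference. Single-point screens at 1 and 5 μM used n=1 in technical triplicate. IC₅₀ came from a normalized nonlinear fit, n≥3 in triplicate.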

| Structure (SMILES) | selectivity ratio at 72 h [1] | inhibition at 1 µM [2] [%] | inhibition at 5 µM [3] [%] | inhibition at 5 µM [4] [%] | inhibition at 1 µM [5] [%] | Ratio IC50 [6] | IC50 [7] [nM] | IC50 [8] [nM] | IC50 [9] [nM] | IC50 [10] [nM] |
| --- | --- | --- | --- | --- | --- | --- | --- | --- | --- | --- |
| CCN(CC)Cc1ccc(C)c(Nc2nc3ccccc3n2Cc2ccc(F)cc2)c1O | > 22 | 14 | 24 | 39 | 0 | 0.58 | 2270 | > 50000 | 1320 |  |
| CCN(CC)Cc1ccc(C)c(Nc2nc3ccccc3[nH]2)c1O | > 58 | 3 | 32 | 31 | 34 | 1.88 | 860 | > 50000 | 1620 |  |
| CCN(CC)Cc1ccc(C)c(Nc2nc3ccccc3n2Cc2ccc(C(F)(F)F)cc2)c1O | 11.8 | 18 | 90 | 43 | 29 | 0.33 | 2880 | 33900 | 940 |  |
| CCN(CC)Cc1cccc(Nc2nc3ccccc3[nH]2)c1O | > 89 | 3 | 0 | 34 |  | 1.38 | 560 | > 50000 | 770 |  |
| CCN(CC)Cc1ccc(C)c(Nc2nc3ccccc3n2Cc2ccc(C#N)cc2)c1O | > 57 | 19 | 96 | 22 | 0 | 0.95 | 870 | > 50000 | 830 |  |
| CCN(CC)Cc1cccc(Nc2nc3ccccc3n2Cc2ccc(C(F)(F)F)cc2)c1O | > 113 | 71 | 93 | 56 | 35 | 0.3 | 440 | > 50000 | 130 | 1450 |
| CC(C)(C)NCc1cc(Cl)cc(Nc2nc3cc(F)c(F)cc3[nH]2)c1O | 153 | 0 | 16 | 0 | 0 | 2.4 | 260 | 39700 | 530 |  |
| CCN(CC)Cc1ccc(Nc2nc3ccccc3[nH]2)cc1O | > 26 |  |  |  |  | > 5.32 | 1880 | > 50000 | > 10000 |  |
| CCN(CC)Cc1cc(C)cc(Nc2nc3ccccc3[nH]2)c1O | > 217 | 1 | 44 | 37 |  | 1.83 | 230 | > 50000 | 420 |  |
| CCN(CC)Cc1ccc(Nc2nc3ccccc3n2Cc2ccc(F)cc2)cc1O | 71.5 | 12 | 15 | 36 | 31 | 2 | 640 | 45800 | 1280 |  |
| CC(C)(C)NCc1cc(Cl)cc(Nc2nc3ccccc3[nH]2)c1O | > 185 | 0 | 0 | 0 | 0 | 2.33 | 270 | > 50000 | 630 |  |
| CCN(CC)Cc1ccc(Nc2nc3ccccc3n2Cc2ccc(C(F)(F)F)cc2)cc1O | 88.3 | 36 | 41 | 24 | 2 | 1.85 | 470 | 41500 | 870 |  |
| Cc1cc(CNC(C)(C)C)c(O)c(Nc2nc3cc(F)c(F)cc3[nH]2)c1 | 64 | 0 | 31 | 0 | 0 | 3.19 | 260 | 16600 | 830 |  |
| Cc1cc(CNC(C)(C)C)c(O)c(Nc2nc3ccccc3[nH]2)c1 | 166 | 0 | 47 | 39 | 22 | 3.95 | 200 | 33300 | 790 |  |
| Cc1cc(CNC(C)(C)C)c(O)c(Nc2nc3c(Cl)cc(Cl)cc3[nH]2)c1 | 117 | 0 | 0 | 0 | 0 | 1.81 | 220 | 25800 | 400 |  |
| CCN(CC)Cc1cc(Nc2nc3ccccc3n2Cc2ccc(C(F)(F)F)cc2)ccc1O | 44.9 | 34 | 48 | 45 | 31 | 4.33 | 390 | 17500 | 1690 |  |
| CCN(CC)Cc1ccc(Nc2nc3ccccc3n2Cc2ccc(C#N)cc2)cc1O | 106 | 38 | 44 | 21 |  | 2.05 | 370 | 39000 | 760 |  |
| Cc1cc(CN)c(O)c(Nc2nc3ccccc3n2Cc2ccc(C(F)(F)F)cc2)c1 | 10.4 | 20 | 38 | 0 | 0 |  | 5470 | 47600 |  |  |
| CCN(CC)Cc1cc(C)cc(Nc2nc3ccccc3n2Cc2ccc(C#N)cc2)c1O | 21.8 | 39 | 98 | 52 | 15 | 0.71 | 650 | 14200 | 460 |  |
| CC(C)(C)NCc1cc(C(C)(C)C)cc(Nc2nc3cc(F)c(F)cc3[nH]2)c1O | 228 | 0 | 0 | 0 | 0 | 1.87 | 150 | 34200 | 280 |  |
| CCN(CC)Cc1cc(Nc2nc3ccccc3n2Cc2ccc(F)cc2)ccc1O | 17.6 | 33 | 59 | 39 | 11 | 2.87 | 680 | 12000 | 1950 |  |
| CCN(CC)Cc1cc(Nc2nc3ccccc3[nH]2)ccc1O | > 62 | 30 | 9 | 28 | 0 | 9.09 | 800 | > 50000 | 7270 |  |
| CCN(CC)Cc1cc(Nc2nc3ccccc3n2Cc2ccc(C#N)cc2)ccc1O | > 106 | 20 | 23 | 35 |  | 4.19 | 470 | > 50000 | 1970 |  |
| CC(C)(C)NCc1cc(C(C)(C)C)cc(Nc2nc3ccccc3[nH]2)c1O | > 380 | 30 | 56 | 0 | 0 | 3.12 | 80 | 30500 | 250 |  |
| CN(C)c1ccc2nc3ccc(N(C)C)cc3[s+]c2c1 [METHYLENE BLUE ANHYDROUS] |  | 93 |  |  | 90 |  |  |  |  |  |
| CCN(CC)Cc1cccc(Nc2nc3ccccc3n2Cc2ccc(C#N)cc2)c1O | > 50 | 47 | 69 | 43 |  | 0.66 | 1000 | > 50000 | 660 |  |
